AHR activator: activators of human aryl hydrocarbon receptor; P35869; AHR-responsive luciferase reporter cells, luminescence; activation, % at 5 µM; 320,000 compounds, 2.5% hits; in the data active means activation above about 47%;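 further: 0% = vehicle wells and 100% = reference agonist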
Target sequence (P35869 whole entry, looked up): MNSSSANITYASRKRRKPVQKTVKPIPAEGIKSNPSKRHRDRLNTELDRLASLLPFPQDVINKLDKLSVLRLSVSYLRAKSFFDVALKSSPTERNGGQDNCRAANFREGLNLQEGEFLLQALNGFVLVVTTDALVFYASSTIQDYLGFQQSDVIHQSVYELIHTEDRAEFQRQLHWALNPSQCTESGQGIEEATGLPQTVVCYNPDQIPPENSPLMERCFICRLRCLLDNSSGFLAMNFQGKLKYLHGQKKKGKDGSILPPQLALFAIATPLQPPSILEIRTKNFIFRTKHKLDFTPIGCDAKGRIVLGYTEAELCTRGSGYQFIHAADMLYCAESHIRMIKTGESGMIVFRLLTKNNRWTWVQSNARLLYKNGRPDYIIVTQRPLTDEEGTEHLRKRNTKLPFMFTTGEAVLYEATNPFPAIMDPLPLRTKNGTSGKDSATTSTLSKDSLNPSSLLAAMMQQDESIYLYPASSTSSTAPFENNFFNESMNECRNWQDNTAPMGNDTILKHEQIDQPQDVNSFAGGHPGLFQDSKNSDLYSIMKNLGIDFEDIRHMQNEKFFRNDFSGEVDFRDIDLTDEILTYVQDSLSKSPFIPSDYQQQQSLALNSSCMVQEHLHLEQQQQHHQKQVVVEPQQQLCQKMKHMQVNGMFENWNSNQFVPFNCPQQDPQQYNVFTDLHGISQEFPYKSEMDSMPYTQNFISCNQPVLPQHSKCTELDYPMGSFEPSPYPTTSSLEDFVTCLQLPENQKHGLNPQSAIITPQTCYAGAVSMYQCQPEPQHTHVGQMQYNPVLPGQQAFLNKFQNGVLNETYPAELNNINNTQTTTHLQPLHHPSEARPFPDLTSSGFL
CTSL1 counter: counter-screen for PFM18AAP inhibitors: inhibitors of F. hepatica cathepsin L1 | inhibition, % at 5.96 µM | AID 1906 | recombinant F. hepatica cathepsin L1, Z-Leu-Arg-MCA fluorescence | 300,000 compounds, 0.49% hits;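 active means inhibition above the mean of all tested compounds plus 3 SD, set per screening campaign, cut at about 17% in these data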;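 further: 0% = plate median of test compound wells and 100% = 1 µM Z-Phe-Ala-diazomethylketone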
SENP1 inh: SENP1 (human) catalytic domain inhibition. Q9P0U3. recombinant SENP1 catalytic domain, CyPet-SUMO1-YPet FRET cleavage. inhibition, % at 10 µM. 360,000 compounds, 0.21% hits. AID 624204;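 active means inhibition at least 30% at 10 µM, raw YFP signal under a set limit, fluorescence ratio 0.5 to 1.5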;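 further: 0% = enzyme with DMSO and 100% = no enzyme wells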
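Material – human SENP1 catalytic domain · Input – SENP1 enzyme, 20 pM final · Compound dosing – single concentration of 10 µM compound, 0.5% DMSO final · Timing – enzyme reaction for 50 min at room temperature, dark · Measured by – FRET fluorescence in CFP and YFP emission channels · Control set – no-enzyme wells low, DMSO-plus-enzyme wells high control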
FXN GAA850 act: increases GAA850 frataxin promoter reporter activity | HEK293 lucGAA850 FXN promoter luciferase reporter, 24 h; percent of 10 µM SAHA response | 360,000 compounds, 0.56% hits | activation, % at 6 µM;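 active means activation above the average of all compounds screened plus 3 SD, cutoff fixed separately per campaign, cut at about 7.5% in these data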;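 further: 0% = DMSO wells and 100% = 10 µM SAHA wells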
HDAC3 inhib: inhibitors of human histone deacetylase 3; recombinant HDAC3, fluorogenic peptide/trypsin coupled, fluorescence; inhibition, % at 8.3 µM; 320,000 compounds, 0.15% hits; AID 2718; in the data active means inhibition above about 26%, passing the limit was not always enough
PfM18AAP inh: PfM18AAP enzyme inhibition; recombinant PfM18AAP, H-Glu-NHMec fluorogenic cleavage; inhibition, % at 7.35 µM; 290,000 compounds, 1.2% hits;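 active means inhibition above the campaign mean inhibition over all tested compounds plus 3 SD, cut at about 28% in these data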;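 further: 0% = plate median of test compound wells and 100% = 2 mM ZnCl2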
SENP1 inh conf: SENP1 (human) inhibition, single concentration confirmation; 520 compounds, 34% hits; inhibition, % at 10 µM; recombinant SENP1, CyPet-SUMO1-YPet FRET cleavage; shares compounds with SENP1 inh; AID 651678; in the data active means inhibition mostly above about 35%, no sharp cut-off; inactive means mostly below about 32%;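 further: 0% = enzyme with DMSO and 100% = no enzyme control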
SENP1 kinetic: confirmation of human SENP1 SUMO protease inhibitors, kinetic. shares compounds with SENP1 inh. AID 651690. 520 compounds, 26% hits. inhibition, % at 10 µM. recombinant SENP1, CyPet-SUMO1-YPet FRET kinetic cleavage; in the data active means inhibition mostly above about 32%, no sharp cut-off; inactive means mostly below about 29%;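 further: 0% = DMSO with enzyme and 100% = no enzyme substrate only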
Starred values were filed as active, the others as inactive; . = no result given. Shown are actives, neighbours in structure and some others; about 4.2% of the full set was active somewhere.

SMILES	AHR activator	CTSL1 counter	SENP1 inh	FXN GAA850 act	HDAC3 inhib	PfM18AAP inh	SENP1 inh conf	SENP1 kinetic
Cc1ccc2nc(SCC(=O)Nc3ccccc3N3CCOCC3)c(C#N)cc2c1	6	2	33*	1	-4	0	-11	-12
COC(=O)CSc1nc2cc(C)ccc2cc1C#N	-2	9	62*	5	-6	-24	15	22
CC(C)(C)n1nc2c(c1NC(=O)COc1ccc(F)cc1)CS(=O)(=O)C2	-2	-2	-1	1	2	5	.	.
CC(=O)Oc1ccc(/C=C2/SC(=S)N(Cc3ccccc3)C2=O)cc1	1	0	74*	-2	-4	-1	6	8
COc1cc(/C=C/c2ccc3c([N+](=O)[O-])cccc3n2)ccc1OCC(=O)O	1	4	54*	2	9	2	26	19
N#C/C(=C/C1=C(N2CCOCC2)C(=C/c2cccc([N+](=O)[O-])c2)/CC1)C(=O)Nc1ccccc1F	.	.	73*	0	.	.	14	15
C[C@@H]1CN([C@@H](C)CO)C(=O)CCCn2nncc2CO[C@@H]1CN(C)S(=O)(=O)c1cccc(F)c1	.	.	0	0	.	.	.	.
COc1cc(/C=C2\SC(=Nc3c(C)n(C)n(-c4ccccc4)c3=O)NC2=O)ccc1O	.	.	42*	2	.	1	59*	41*
Cc1cc(NC(=O)CSc2nc3ccccc3cc2C#N)no1	-8	-5	55*	4	-1	6	60*	50*
O=C(NNc1nc2c(F)cccc2s1)c1cc(=O)c2ccccc2o1	80*	2	33*	2	1	30*	66*	57*
CSc1ccc(C2=C/C(=C3/SC(=S)NC3=O)c3ccccc3O2)cc1	.	.	17	3	.	.	.	.
CC(=O)c1ccc(Nc2nc(-c3sc(C)nc3C)cs2)cc1	.	.	-4	-4	.	.	.	.
COc1ccc(-c2nn(-c3ccccc3)cc2/C=N/NC(=O)c2ccc3c(c2)OCO3)cc1	16	16	.	.	-6	6	.	.
CCCN(CC(=O)Nc1ccccc1C)C(=O)CCN1C(=O)c2cccc([N+](=O)[O-])c2C1=O	0	0	38*	-2	-1	.	19	20
O=C(CCN1C(=O)/C(=C\C=C\c2ccccc2)SC1=S)Nc1ccc(C(=O)O)cc1	-1	7	-11	7	.	6	.	.
COC(=O)C1CC(O)CN1C(=O)Nc1ccccc1 (centres undefined)	0	-1	30*	2	-4	-6	11	5
COc1ccc(Cl)cc1NC(=O)COC(=O)CNC(=O)C1CCCCC1	3	.	-1	3	3	.	.	.
Cc1c(C(=O)Nc2nc3ccccc3[nH]2)oc2ccc(Br)cc12	29	1	-2	1	-4	-9	.	.
CN(C)C(=O)c1cccc(-c2csc(N3CCC(C(N)=O)CC3)n2)c1	9	.	.	.	3	.	.	.
COC(=O)[C@]12CCCCC=C1N(Cc1ccccc1)C(=O)[C@H](CC(=O)NCCC(C)C)C2	.	.	0	.	.	.	.	.
O=C(O)c1ccccc1C(=O)Nc1ccccc1NC(=O)c1ccccc1C(=O)O	14	-3	88*	3	5	.	-7	-1
CN(C)c1cccc2c(S(=O)(=O)N3CCOCC3)cccc12	8	1	41*	1	6	9	10	11
COCc1nnc(NC(=O)c2ccc(OC)cc2OC)s1	-1	-2	48*	5	3	5	-10	0
O=C(c1cccc(S(=O)(=O)Nc2ccc(F)cc2)c1)N1CCOCC1	-2	.	-2	1	1	.	.	.
Cc1ccc(NC(=O)CCn2c(=S)oc3ccccc32)cc1	11	1	1	0	2	8	.	.
SMILES	AHR activator	CTSL1 counter	SENP1 inh	FXN GAA850 act	HDAC3 inhib	PfM18AAP inh	SENP1 inh conf	SENP1 kinetic
O=C(CSc1n[nH]c(=O)n1-c1cccnc1)Nc1ccccc1Cl	21	-3	2	1	3	-4	.	.
NC(=O)C1CCN(C(=O)CCn2c(=O)oc3ccccc32)CC1	7	.	33*	2	0	.	4	-4
COC(=O)/C=c1/s/c(=C(\C#N)C(=O)NCc2ccco2)n(-c2ccc(C)cc2)c1=O	4	3	37*	0	-1	0	12	10
COc1cccc2c1-c1c(O)cccc1C2=O	1	4	31*	3	-4	-12	42*	26
CCOC(=O)c1ccc(NCn2c(=O)oc3ccccc32)cc1	13	-7	54*	2	-5	3	19	14
Cc1c(C=NNC(=O)c2ccc(Br)cc2)c2ccccn2c1C(=O)c1ccncc1	3	.	50*	-1	-1	.	30	18
CCCn1ncc(CN2CCC(n3nccc3NC(=O)c3ccccc3Cl)CC2)c1C	2	-3	0	1	.	-4	.	.
C/C(=N/NC(=O)c1cccs1)c1cccc(N)c1	6	2	0	5	3	-14	.	.
C[C@H](CO)N1C[C@H](C)[C@H](CN(C)Cc2ccc(Oc3ccccc3)cc2)Oc2cc(Br)ccc2S1(=O)=O	.	.	0	4	.	.	.	.
CC1=C(C(=O)N(C(C)C)C(C)C)CC(CC(=O)NCc2cccc3ccccc23)C(=O)N1Cc1ccc(C(C)(C)C)cc1 (centres undefined)	.	.	-4	.	.	.	.	.
COc1ccc(-c2cc(C(F)(F)F)n3nc(C(N)=O)cc3n2)cc1	.	.	-96	1	.	.	.	.
Cc1noc(C(=O)Nc2cccc(O)c2)c1Cl	17	4	1	0	.	-1	.	.
CCOc1ccc(/C=C2/SC(=O)NC2=S)cc1	3	-1	-8	3	0	18	.	.
CCOC(=O)c1sc2cc([N+](=O)[O-])cc(SCC(=O)OC)c2c1N	1	0	66*	-2	1	3	25	2
Cc1c(N2C(=O)/C(=C/c3ccc(N(C)C)cc3)N(C)C2=S)c(=O)n(-c2ccccc2)n1C	.	.	67*	-1	.	.	55*	38*
Cc1ccccc1NC(=O)c1c(C)[nH]c(=S)c(C#N)c1-c1ccc(Cl)cc1	3	2	50*	-1	-12	9	5	8
COc1ccc2c(c1)c1nc3ccccc3nc1n2Cc1ccc(OC(C)C)c(OC)c1	4	6	35*	1	-2	-7	47*	34*
Cn1c2ccccc2c2cc(C(=O)OCC(=O)N3CC(=O)Nc4ccccc43)sc21	31	0	35*	0	-5	-3	15	28
CCOC(=O)c1nc(C)sc1-c1ccnn1S(=O)(=O)c1ccc(C)cc1	4	0	0	2	1	-4	.	.
c1ccc(OCCOCCSc2ncccn2)cc1	32	-4	-3	5	7	-12	.	.
